From ChEMBL document CHEMBL5385966, “Synthesis and biological evaluation of new naphthalimide-thiourea derivatives as potent antimicrobial agents active against multidrug-resistant Staphylococcus aureus and Mycobacterium tuberculosis” (RSC Med Chem, 2024)
Converted amounts (≈) assume the structure as drawn. The source made the active and inactive calls. The calls are words filed in the database; no cut-off is given here.

How the values were obtained:
[1] = tested on: Staphylococcus aureus; assay: Antimicrobial activity against Staphylococcus aureus assessed as microbial growth inhibition; assay type: functional
[2] = tested on: Staphylococcus aureus; assay: Antimicrobial activity against methicillin-resistant Staphylococcus aureus assessed as microbial growth inhibition by NCCLS based assay; assay type: functional
[3] = tested on: Staphylococcus aureus; assay: Antibacterial activity against Staphylococcus aureus ATCC 29213 assessed as bacterial growth inhibition incubated for 16 to 18 hrs by CLSI based antibiotic susceptibility testing method; assay type: functional; details: time 16-18 hrs
Procedure, shortened: (§1)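 Broth microdilution in cation-adjusted Mueller-Hinton broth. Compounds were tested at […], with levofloxacin as reference and medium-only controls. Plates were incubated at 37 °C for 16-18 h. MIC was the lowest concentration with no visible growth; three independent determinations, each in duplicate.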

[4] = tested on: Mycobacterium tuberculosis; assay: Antimycobacterial activity against Mycobacterium tuberculosis H37Rv ATCC 27294 assessed as bacterial growth inhibition incubated for 7 days by resazurin dye based broth microdilution method; assay type: functional; details: H37Rv ATCC 27294, 168 h, time 7 day
Procedure, shortened: (§2)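 Broth microdilution in Middlebrook 7H9 with 10% ADC-Tween-80 (0.2% glycerol, 0.05% Tween-80), inoculum ~10⁶ cfu/mL. Compounds came from 10 mg/mL DMSO stocks and were tested as two-fold serial dilutions at 37 °C, 7 days for M. tuberculosis H37Rv and 72 h for NTM. Growth was read visually with PrestoBlue resazurin dye; MIC was the lowest concentration preventing growth. Triplicate determinations, each in duplicate.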

[5] = tested on: Escherichia coli; assay: Antibacterial activity against Escherichia coli ATCC 25922 assessed as bacterial growth inhibition incubated for 16 to 18 hrs by CLSI based antibiotic susceptibility testing method; assay type: functional, organism-based; details: time 16-18 hrs; procedure, shortened: as §1
[6] = tested on: Klebsiella pneumoniae; assay: Antibacterial activity against Klebsiella pneumoniae BAA 1705 assessed as bacterial growth inhibition incubated for 16 to 18 hrs by CLSI based antibiotic susceptibility testing method; assay type: functional, organism-based; details: time 16-18 hrs; procedure, shortened: as §1
[7] = tested on: Acinetobacter baumannii; assay: Antibacterial activity against Acinetobacter baumannii BAA 1605 assessed as bacterial growth inhibition incubated for 16 to 18 hrs by CLSI based antibiotic susceptibility testing method; assay type: functional, organism-based; details: time 16-18 hrs; procedure, shortened: as §1
[8] = tested on: Pseudomonas aeruginosa; assay: Antibacterial activity against Pseudomonas aeruginosa ATCC 27853 assessed as bacterial growth inhibition incubated for 16 to 18 hrs by CLSI based antibiotic susceptibility testing method; assay type: functional, organism-based; details: time 16-18 hrs; procedure, shortened: as §1
[9] = tested on: Mycobacteroides abscessus; assay: Antimycobacterial activity against Mycobacterium abscessus ATCC 19977 assessed as bacterial growth inhibition incubated for 72 hrs by resazurin dye based broth microdilution method; assay type: functional, organism-based; procedure, shortened: as §2
[10] = tested on: Mycolicibacterium fortuitum; assay: Antimycobacterial activity against Mycobacterium fortuitum ATCC 6841 assessed as bacterial growth inhibition incubated for 72 hrs by resazurin dye based broth microdilution method; assay type: functional, organism-based; procedure, shortened: as §2
[11] = tested on: Mycobacteroides chelonae; assay: Antimycobacterial activity against Mycobacteroides chelonae ATCC 35752 assessed as bacterial growth inhibition incubated for 72 hrs by resazurin dye based broth microdilution method; assay type: functional, organism-based; procedure, shortened: as §2
[12] = Cytotoxicity against African green monkey Vero cells by MTT assay; assay type: toxicity, cell-based; details: chlorocebus sabaeus
Procedure, shortened: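 Vero cells were seeded at ~10³ per well at 37 °C, 5% CO2. After 24 h, compounds were added at 5-100 mg/L for 72 h. […] was added for 4 h, formazan was dissolved in DMSO and read at 540 nm. CC50 was taken as the lowest concentration reducing viability by 50%; doxorubicin was the positive control; triplicate.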

[13] = Selectivity index, ratio of CC50 for African green monkey Vero cells to MIC for Staphylococcus aureus ATCC 29213; assay type: toxicity, cell-based; details: read-out: Selectivity Index
[14] = tested on: Staphylococcus aureus; assay: Antibacterial activity against methicillin-sensitive Staphylococcus aureus ATCC 29213 clinical isolate assessed as bacterial growth inhibition incubated for 16 to 18 hrs by CLSI based antibiotic susceptibility testing method; assay type: functional; details: time 16-18 hrs; procedure, shortened: as §1
[15] = tested on: Staphylococcus aureus; assay: Antibacterial activity against methicillin/ceftriaxone/meropenem/gentamycin/linezolid-resistant Staphylococcus aureus NRS10100 clinical isolate assessed as bacterial growth inhibition incubated for 16 to 18 hrs by CLSI based antibiotic susceptibility testing method; assay type: functional; details: time 16-18 hrs; procedure, shortened: as §1
[16] = tested on: Staphylococcus aureus; assay: Antibacterial activity against methicillin/ceftriaxone/meropenem/gentamycin/linezolid-resistant Staphylococcus aureus NRS10119 clinical isolate assessed as bacterial growth inhibition incubated for 16 to 18 hrs by CLSI based antibiotic susceptibility testing method; assay type: functional; details: time 16-18 hrs; procedure, shortened: as §1
[17] = tested on: Staphylococcus aureus; assay: Antibacterial activity against methicillin/ceftriaxone/meropenem-resistant Staphylococcus aureus NRS10129 clinical isolate assessed as bacterial growth inhibition incubated for 16 to 18 hrs by CLSI based antibiotic susceptibility testing method; assay type: functional; details: time 16-18 hrs; procedure, shortened: as §1
[18] = tested on: Staphylococcus aureus; assay: Antibacterial activity against methicillin/ceftriaxone/meropenem-resistant Staphylococcus aureus NRS10186 clinical isolate assessed as bacterial growth inhibition incubated for 16 to 18 hrs by CLSI based antibiotic susceptibility testing method; assay type: functional; details: time 16-18 hrs; procedure, shortened: as §1
[19] = tested on: Staphylococcus aureus; assay: Antibacterial activity against methicillin/ceftriaxone/meropenem-resistant Staphylococcus aureus NRS10191 clinical isolate assessed as bacterial growth inhibition incubated for 16 to 18 hrs by CLSI based antibiotic susceptibility testing method; assay type: functional; details: time 16-18 hrs; procedure, shortened: as §1
[20] = tested on: Staphylococcus aureus; assay: Antibacterial activity against methicillin/ceftriaxone/meropenem-resistant Staphylococcus aureus NRS10192 clinical isolate assessed as bacterial growth inhibition incubated for 16 to 18 hrs by CLSI based antibiotic susceptibility testing method; assay type: functional; details: time 16-18 hrs; procedure, shortened: as §1
[21] = tested on: Staphylococcus aureus; assay: Antibacterial activity against methicillin/ceftriaxone/meropenem-resistant Staphylococcus aureus NRS10193 clinical isolate assessed as bacterial growth inhibition incubated for 16 to 18 hrs by CLSI based antibiotic susceptibility testing method; assay type: functional; details: time 16-18 hrs; procedure, shortened: as §1
[22] = tested on: Staphylococcus aureus; assay: Antibacterial activity against methicillin/ceftriaxone-resistant Staphylococcus aureus NRS10194 clinical isolate assessed as bacterial growth inhibition incubated for 16 to 18 hrs by CLSI based antibiotic susceptibility testing method; assay type: functional; details: time 16-18 hrs; procedure, shortened: as §1
[23] = tested on: Staphylococcus aureus; assay: Antibacterial activity against methicillin/ceftriaxone/meropenem-resistant Staphylococcus aureus NRS10198 clinical isolate assessed as bacterial growth inhibition incubated for 16 to 18 hrs by CLSI based antibiotic susceptibility testing method; assay type: functional; details: time 16-18 hrs; procedure, shortened: as §1
[24] = tested on: Staphylococcus aureus; assay: Antibacterial activity against methicillin/ceftriaxone/meropenem/gentamycin/vancomycin/teicoplanin-resistant Staphylococcus aureus VRS1 clinical isolate assessed as bacterial growth inhibition incubated for 16 to 18 hrs by CLSI based antibiotic susceptibility testing method; assay type: functional; details: time 16-18 hrs; procedure, shortened: as §1
[25] = tested on: Staphylococcus aureus; assay: Antibacterial activity against methicillin/ceftriaxone/meropenem/vancomycin/teicoplanin-resistant Staphylococcus aureus VRS4 clinical isolate assessed as bacterial growth inhibition incubated for 16 to 18 hrs by CLSI based antibiotic susceptibility testing method; assay type: functional; details: time 16-18 hrs; procedure, shortened: as §1
[26] = tested on: Staphylococcus aureus; assay: Antibacterial activity against methicillin/ceftriaxone/meropenem/vancomycin/teicoplanin-resistant Staphylococcus aureus VRS12 clinical isolate assessed as bacterial growth inhibition incubated for 16 to 18 hrs by CLSI based antibiotic susceptibility testing method; assay type: functional; details: time 16-18 hrs; procedure, shortened: as §1
[27] = tested on: Staphylococcus aureus; assay: Bactericidal activity against Staphylococcus aureus ATCC 29213 assessed as reduction in remnant bacterial cells at 10 times MIC measured for 24 hrs by time-kill assay; assay type: functional
Procedure, shortened: (§3)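 Time-kill assay: S. aureus ATCC 29213 at ~10⁶ cfu/mL in MHB, exposed to 1X and 10X MIC at 37 °C, in triplicate. Samples taken at 0, 1, 6 and 24 h were serially diluted in PBS and plated on TSA for 18-20 h at 37 °C. Surviving cfu/mL were counted against untreated controls.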

[28] = tested on: Staphylococcus aureus; assay: Bactericidal activity against Staphylococcus aureus ATCC 29213 assessed as reduction in remnant bacterial cells measured for 24 hrs by time-kill assay; assay type: functional, organism-based; procedure, shortened: as §3

Row | SMILES | MIC [1] | MIC [3] | MIC [4] | growth inhibition (GI) [5] | growth inhibition (GI) [6] | growth inhibition (GI) [7] | growth inhibition (GI) [8] | growth inhibition (GI) [9] | growth inhibition (GI) [10] | growth inhibition (GI) [11] | CC50 [12] | selectivity ratio [13] | MIC [14] | MIC [15] | MIC [16] | MIC [17] | MIC [18] | MIC [19] | MIC [20] | MIC [21] | further results
1 | CCCOC(=O)c1ccc2sc(NC(=S)N[C@@H]3O[C@H](COC(C)=O)[C@@H](OC(C)=O)[C@H](OC(C)=O)[C@H]3OC(C)=O)nc2c1 | 0.78 µg/mL (≈ 1.25 µM) | – | – | – | – | – | – | – | – | – | – | – | – | – | – | – | – | – | – | – | –
2 | CCNc1ccc2c3c(cccc13)C(=O)N(CC(O)Cn1c([N+](=O)[O-])cnc1C)C2=O (stereo not given) | – | – | – | – | – | – | – | – | – | – | – | – | – | – | – | – | – | – | – | – | MIC [2]: 40 µM (≈ 16.9 µg/mL)
3 | O=C1c2cccc3cccc(c23)C(=O)N1CCN1CCN(C(=S)NC2CCCC2)CC1 | – | 0.125 µg/mL (≈ 0.286 µM) | 2 µg/mL (≈ 4.58 µM) | inactive | inactive | inactive | inactive | inactive | inactive | inactive | > 20 µg/mL | > 160 | 0.125 µg/mL (≈ 0.286 µM) | 0.25 µg/mL (≈ 0.573 µM) | 0.125 µg/mL (≈ 0.286 µM) | 0.25 µg/mL (≈ 0.573 µM) | 0.25 µg/mL (≈ 0.573 µM) | 0.125 µg/mL (≈ 0.286 µM) | 0.125 µg/mL (≈ 0.286 µM) | 0.125 µg/mL (≈ 0.286 µM) | MIC [22]: 0.125 µg/mL (≈ 0.286 µM); MIC [23]: 0.125 µg/mL (≈ 0.286 µM); MIC [24]: 0.125 µg/mL (≈ 0.286 µM); MIC [25]: 0.125 µg/mL (≈ 0.286 µM); MIC [26]: 0.25 µg/mL (≈ 0.573 µM); Activity [27]: ~5 log10CFU/ml; Activity [28]: Dose-Dependent Effect
4 | O=C1c2cccc3cccc(c23)C(=O)N1CCN1CCN(C(=S)NC2CCCCC2)CC1 | – | 0.125 µg/mL (≈ 0.277 µM) | 4 µg/mL (≈ 8.88 µM) | inactive | inactive | inactive | inactive | inactive | inactive | inactive | > 20 µg/mL | > 160 | 0.25 µg/mL (≈ 0.555 µM) | 0.25 µg/mL (≈ 0.555 µM) | 0.25 µg/mL (≈ 0.555 µM) | 0.25 µg/mL (≈ 0.555 µM) | 0.25 µg/mL (≈ 0.555 µM) | 0.25 µg/mL (≈ 0.555 µM) | 0.25 µg/mL (≈ 0.555 µM) | 0.25 µg/mL (≈ 0.555 µM) | MIC [22]: 0.25 µg/mL (≈ 0.555 µM); MIC [23]: 0.25 µg/mL (≈ 0.555 µM); MIC [24]: 0.25 µg/mL (≈ 0.555 µM); MIC [25]: 0.25 µg/mL (≈ 0.555 µM); MIC [26]: 0.5 µg/mL (≈ 1.11 µM); Activity [27]: ~5 log10CFU/ml; Activity [28]: Dose-Dependent Effect
5 | CCCCCc1nnc(NC(=S)NS(=O)(=O)c2ccc(C)cc2)s1 | 0.78 µg/mL (≈ 2.03 µM) | – | – | – | – | – | – | – | – | – | – | – | – | – | – | – | – | – | – | – | –
